Reference: ChEMBL document CHEMBL1944595, “1,4-diarylpiperazines and analogs as anti-tubercular agents: synthesis and biological evaluation” (Eur J Med Chem, 2012)
In brackets after ≈: the same amount, converted by molar mass.

Assays:
Format in all cases: functional
[1] = test system: Mycobacterium tuberculosis; experiment: Antibacterial activity against Mycobacterium tuberculosis H37Rv harboring pSMT1 encoding Vibrio harveyi luxAB gene at 10 uM after 7 days by luminometric analysis; conditions: 168 h, read-out: GI
Outline: (§1)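 Same extracellular assay. Bacteria seeded at 1000 RLU per well in Sauton + 10% FCS. Compounds added from 1 mM DMSO stocks to final 10, 1 or 0.1 per well. Incubated 7 days at 37 °C, 5% CO2. Wells harvested, washed four times with PBS and pooled. 1% n-decanal added and luminescence read over 10 s. Percent growth inhibition calculated against untreated control cultures.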

[2] = test system: Mycobacterium tuberculosis; experiment: Antibacterial activity against Mycobacterium tuberculosis H37Rv harboring pSMT1 encoding Vibrio harveyi luxAB gene at 0.1 uM after 7 days by luminometric analysis; conditions: 168 h, read-out: GI; outline: as §1
[3] = test system: Mycobacterium tuberculosis; experiment: Antibacterial activity against Mycobacterium tuberculosis H37Rv harboring pSMT1 encoding Vibrio harveyi luxAB gene at 1 uM after 7 days by luminometric analysis; conditions: 168 h, read-out: GI; outline: as §1
[4] = test system: Mycobacterium tuberculosis; experiment: Antibacterial activity against Mycobacterium tuberculosis H37Rv harboring pSMT1 encoding Vibrio harveyi luxAB gene infected in mouse J774.A1 cells at 0.5 uM after 5 days by luminometric analysis; conditions: J774.A1, 120 h, read-out: GI
Outline: (§2)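 J774.A1 macrophages seeded at 40 000 per well and rested overnight. Infected with 4000 RLU of luminescent H37Rv (MOI 0.1) in DMEM with penicillin/Fungizone, with compound dilutions added. Treated 5 days, then washed, given 1 h 1% gentamicin, and lysed with 1% Triton X-100. Lysate luminescence read over 10 s with n-decanal. Inhibition relative to untreated infected cells; six replicate cultures.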

[5] = test system: Mycobacterium tuberculosis; experiment: Antibacterial activity against Mycobacterium tuberculosis H37Rv harboring pSMT1 encoding Vibrio harveyi luxAB gene after 7 days by luminometric analysis; conditions: 168 h
[6] = test system: Mycobacterium tuberculosis; experiment: Antibacterial activity against Mycobacterium tuberculosis H37Rv harboring pSMT1 encoding Vibrio harveyi luxAB gene infected in mouse J774.A1 cells at 1 uM after 5 days by luminometric analysis; conditions: J774.A1, 120 h, read-out: GI; outline: as §2
[7] = test system: Mycobacterium tuberculosis; experiment: Antibacterial activity against Mycobacterium tuberculosis H37Rv harboring pSMT1 encoding Vibrio harveyi luxAB gene infected in mouse J774.A1 cells at 2 uM after 5 days by luminometric analysis; conditions: J774.A1, 120 h, read-out: GI; outline: as §2
[8] = test system: Mycobacterium tuberculosis; experiment: Antimicrobial activity against multidrug-resistant Mycobacterium tuberculosis LAM1 by BACTEC 460-TB method
Outline: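 Clinical MDR LAM-1 isolate, resistant to isoniazid, rifampicin, rifabutin and prothionamide. Pre-cultured in 7H9-based BACTEC vial to growth index 300. 100 µL inoculated into a new vial with compound dilutions prepared in 7H9 + 10% OADC. GI read daily. MIC99 determined by comparison with an untreated culture diluted 100-fold at inoculation.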

Row | Compound | inhibition of growth at 10 µM [1] [%] | inhibition of growth at 0.1 µM [2] [%] | inhibition of growth at 1 µM [3] [%] | inhibition in vivo at 0.5 µM [4] [%] | MIC50 [5] [µM] | inhibition in vivo at 1 µM [6] [%] | inhibition in vivo at 2 µM [7] [%] | MIC99 [8] [µM]
1 | O=[N+]([O-])c1ccc(N2CCN(c3ccccc3)CC2)cc1 | 26 | < 10 | < 10 |  |  |  |  | 
2 | O=[N+]([O-])c1ccc(NCCNc2ccc([N+](=O)[O-])cc2)cc1 | 16 | < 10 | < 10 |  |  |  |  | 
3 | O=[N+]([O-])c1ccc(N2CCN(c3ccc([N+](=O)[O-])cc3)CC2)cc1 | 13 | < 10 | 10 |  |  |  |  | 
4 | Nc1ccc(N2CCN(c3ccccc3)CC2)cc1 | 30 | < 10 | < 10 |  |  |  |  | 
5 | N#Cc1ccc(N2CCN(c3ccccc3)CC2)cc1 | 23 | < 10 | < 10 |  |  |  |  | 
6 | Nc1ccc(N2CCN(c3ccc(N)cc3)CC2)cc1 | 27 | < 10 | 10 |  |  |  |  | 
7 | N#Cc1ccc(N2CCN(c3ccc(C#N)cc3)CC2)cc1 | 22 | < 10 | < 10 |  |  |  |  | 
8 | O=[N+]([O-])c1ccccc1NCCNc1ccccc1[N+](=O)[O-] | < 10 | < 10 | < 10 |  |  |  |  | 
9 | O=[N+]([O-])c1cccc(NCCNc2cccc([N+](=O)[O-])c2)c1 | 13 | < 10 | < 10 |  |  |  |  | 
10 | N#Cc1ccc(NCCNc2ccc(C#N)cc2)cc1 | 10 | < 10 | < 10 |  |  |  |  | 
11 | N#Cc1ccccc1NCCNc1ccccc1C#N | < 10 | < 10 | < 10 |  |  |  |  | 
12 | N#Cc1cccc(NCCNc2cccc(C#N)c2)c1 | < 10 | < 10 | < 10 |  |  |  |  | 
13 | Cl.N=C(N)c1ccc(N2CCN(c3ccccc3)CC2)cc1 | 14 | < 10 | < 10 | -0.47 | 29.6 | 0.41 | 1.83 | 
14 | CNC(=N)c1ccc(N2CCN(c3ccccc3)CC2)cc1.Cl | 16 | < 10 | < 10 | -0.8 | 15.9 | 6.43 | 14.9 | 
15 | CCNC(=N)c1ccc(N2CCN(c3ccccc3)CC2)cc1.Cl | 10 | < 10 | < 10 | 3.93 | 11.9 | 13.4 | 22.5 | 
16 | CCCNC(=N)c1ccc(N2CCN(c3ccccc3)CC2)cc1.Cl | 33 | < 10 | < 10 | 5.62 | 7.01 | 12.9 | 26.1 | 
17 | CCCCNC(=N)c1ccc(N2CCN(c3ccccc3)CC2)cc1.Cl | 66 | < 10 | < 10 | 25.6 | 2.16 | 31.6 | 50.6 | 
18 | CCCCCNC(=N)c1ccc(N2CCN(c3ccccc3)CC2)cc1.Cl | 95 | < 10 | 39 | 44.7 | 1.2 | 53.6 | 64.7 | 3.85
19 | CCCCCCNC(=N)c1ccc(N2CCN(c3ccccc3)CC2)cc1.Cl | 99 | 49 | 91 | 67.1 | 0.264 | 79.2 | 88.1 | 2.11
20 | CCCCCCCNC(=N)c1ccc(N2CCN(c3ccccc3)CC2)cc1.Cl | 100 | 47 | 94 | 61.1 | 0.091 | 64.2 | 83.3 | 1.48
21 | CCCCCCCCNC(=N)c1ccc(N2CCN(c3ccccc3)CC2)cc1.Cl | 100 | 61 | 94 | 15.2 | 0.072 | 31.1 | 71.6 | 1.17
22 | CCCCCCCCCCCCNC(=N)c1ccc(N2CCN(c3ccccc3)CC2)cc1.Cl | 100 | 68 | 97 | 10.7 | 0.052 | 23.4 | 44.9 | 0.95
23 | CCC(CC)NC(=N)c1ccc(N2CCN(c3ccccc3)CC2)cc1 | 67 | < 10 | 19 |  |  |  |  | 
24 | N=C(N)c1ccc(NCCNc2ccccc2)cc1 | < 100 | < 10 | < 10 |  |  |  |  | 
25 | CCC(CC)NC(=N)c1ccc(NCCNc2ccccc2)cc1 | 63 | 10 | 19 |  |  |  |  | 
26 | CCCCCCNC(=N)c1ccc(NCCNc2ccccc2)cc1 | 93 | 23 | 48 |  |  |  |  | 
27 | N=C(NCCc1ccccc1)c1ccc(N2CCN(c3ccccc3)CC2)cc1 | 97 | < 10 | 56 |  |  |  |  | 
28 | NNC(=O)c1ccncc1 [ISONIAZID] | 100 | 98 | 100 | 9.77 | 0.465 (≈ 0.0638 µg/mL) | 29.4 | 51.4 | 
